What was measured:
SW-620 = assay: Growth inhibition of human SW620 cells by MTT assay; format: functional
Outline: (§1)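 MTT viability assay: 3×10³ cells/well were pre-incubated for 24 h, then exposed to 0, 12.5, 25, 50, 100 or 200 μM for 12, 24, 48 or 72 h. MTT was added at 0.5 mg/mL final for 4 h, formazan dissolved in DMSO, and absorbance read at 570 nm. GI₅₀ was taken from growth-inhibition curves; mean ± SD of three independent experiments, each in sextuplicate.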

HT-29 = assay: Growth inhibition of human HT-29 cells by MTT assay; format: functional; outline: as §1

CC(C)CN(C(=O)c1cccs1)c1c2ccccc2c(=O)n2c1[nH]c1ccccc12
GI50 (SW-620): 44.1 µM
GI50 (HT-29): 49.5 µM

O=C(c1ccccc1)N(Cc1ccccc1)c1c2ccccc2c(=O)n2c1[nH]c1ccccc12
GI50 (SW-620): 69.7 µM
GI50 (HT-29): 74.3 µM

O=C(c1ccncc1)N(CCc1ccccc1)c1c2ccccc2c(=O)n2c1[nH]c1ccccc12
GI50 (SW-620): 48.9 µM
GI50 (HT-29): 52.3 µM

O=C(c1cccnc1)N(c1ccccc1Br)c1c2ccccc2c(=O)n2c1[nH]c1ccccc12
GI50 (SW-620): 57.9 µM
GI50 (HT-29): 61.3 µM

O=C(c1ccco1)N(c1ccccc1Br)c1c2ccccc2c(=O)n2c1[nH]c1ccccc12
GI50 (SW-620): 46 to 100 µM
GI50 (HT-29): 43.7 to 100 µM

O=C(c1cccs1)N(c1c2ccccc2c(=O)n2c1[nH]c1ccccc12)C1CC1
GI50 (SW-620): 47.6 µM
GI50 (HT-29): 51.3 µM

O=C(c1ccccc1)N(c1ccccc1)c1c2ccccc2c(=O)n2c1[nH]c1ccccc12
GI50 (SW-620): > 100 µM
GI50 (HT-29): > 100 µM

CC(C)CN(C(=O)c1ccccc1C(=O)O)c1c2ccccc2c(=O)n2c1[nH]c1ccccc12
GI50 (SW-620): 52.7 µM
GI50 (HT-29): 59.8 µM

CC(C)CN(C(=O)c1ccco1)c1c2ccccc2c(=O)n2c1[nH]c1ccccc12
GI50 (SW-620): 53.5 µM
GI50 (HT-29): 52.8 µM

O=C(Nc1c2ccccc2c(=O)n2c1[nH]c1ccccc12)c1ccccc1
GI50 (SW-620): > 100 µM
GI50 (HT-29): > 100 µM

CC(=O)N(c1ccccc1Br)c1c2ccccc2c(=O)n2c1[nH]c1ccccc12
GI50 (SW-620): 46.9 to 100 µM
GI50 (HT-29): 57.2 to 100 µM

Reference: ChEMBL document CHEMBL4229410, “Facile construction of fused benzimidazole-isoquinolinones that induce cell-cycle arrest and apoptosis in colorectal cancer cells” (Bioorg Med Chem, 2018)
